Results reported in ChEMBL document CHEMBL3576840, “Helical Antimicrobial Sulfono-γ-AApeptides” (J Med Chem, 2015).
≈ marks a conversion by molar mass, not a printed value. Residues, ends and D or L forms follow the SMILES beside them.

How the values were obtained:
Staphylococcus aureus = experiment: Antimicrobial activity against methicillin-resistant Staphylococcus aureus ATCC 33592 after 16 hrs; assay type: functional; conditions: ATCC 33592, 16 h
[1] = test system: Staphylococcus epidermidis; experiment: Antimicrobial activity against methicillin-resistant Staphylococcus epidermidis RP62A after 16 hrs; assay type: functional
Enterococcus faecalis = experiment: Antimicrobial activity against Enterococcus faecalis ATCC 700802 after 16 hrs; assay type: functional; conditions: ATCC 700802, 16 h
In short: (§1)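 Broth microdilution: overnight cultures were reinoculated at 1:100, grown to mid-log phase, and diluted to 1 × 10^6 CFU/mL. Cells were mixed 1:1 with serial dilutions […] and incubated 16 h at 37 °C, then read at 600 nm. MIC is the lowest concentration with no growth. Repeated multiple times, in duplicate.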

Pseudomonas aeruginosa = experiment: Antimicrobial activity against Pseudomonas aeruginosa ATCC 27853 after 16 hrs; assay type: functional; conditions: ATCC 27853, 16 h; in short: as §1
Escherichia = experiment: Antimicrobial activity against Escherichia ATCC 25922 after 16 hrs; assay type: functional; conditions: ATCC 25922, 16 h; in short: as §1
[2] = Induction of hemolysis in human RBCs incubated for 1 hr; assay type: cell-based, Erythrocyte; conditions: red blood cells
In short: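 Fresh K2EDTA human RBCs were washed in PBS until the supernatant was clear and diluted to a 5% v/v suspension. This was mixed with equal volumes of compound dilutions for 1 h at 37 °C, centrifuged, and supernatant absorbance read at 360 nm. Hemolysis was normalized between PBS (0%) and 2% Triton X-100 (100%) controls. At least three repeats, in duplicate.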

N2a = experiment: Cytotoxicity against mouse N2a cells assessed as cell viability after 36 hrs by MTT assay
[3] = Stability in presence of 0.1 mg/ml pronase in 100 mM pH 7.8 ammonium bicarbonate buffer at 37 degC assessed as compound degradation after 18 hrs by HPLC method; assay type: physicochemical; conditions: pH 7.8, 18 h
In short: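 Compound or control peptide AcVQIVYK (1 mg/mL) was incubated 18 h at 37 °C with Pronase in ammonium bicarbonate. Mixtures were dried by speed-vac at 60 °C, redissolved in water and run on analytical RP-HPLC: 5–100% acetonitrile/0.1% TFA gradient over 40 min at 1 mL/min.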

Stability [3] | SMILES | MIC (Staphylococcus aureus) [µg/mL] | MIC [1] [µg/mL] | MIC (Enterococcus faecalis) [µg/mL] | MIC (Pseudomonas aeruginosa) [µg/mL] | MIC (Escherichia) [µg/mL] | HC50 at 1 h [2] [µg/mL] | EC50 (N2a) [µg/mL]
 | CC(C)C[C@H](N)CN(CC(=O)N[C@@H](CC(C)C)CN(CC(=O)N[C@@H](CC(C)C)CN(CC(=O)N[C@@H](CCCCN)CN(CC(=O)N[C@@H](CC(C)C)CN(CC(=O)N[C@@H](CC(C)C)CN(CC(=O)N[C@@H](CC(C)C)CN(CC(=O)N[C@@H](CCCCN)CN(CC(N)=O)S(=O)(=O)CCN)S(=O)(=O)CC(C)C)S(=O)(=O)CCN)S(=O)(=O)CC(C)C)S(=O)(=O)CCN)S(=O)(=O)CC(C)C)S(=O)(=O)CCN)S(=O)(=O)CC(C)C | > 50 | 12 (≈ 5.44 µM) | > 50 | 50 (≈ 22.7 µM) | 12 (≈ 5.44 µM) | > 250 | 
 | CC(=O)N[C@@H](CCCCN)CN(CC(=O)N[C@@H](CCCCN)CN(CC(=O)N[C@@H](CCCCN)CN(CC(=O)N[C@@H](CCCCN)CN(CC(=O)N[C@@H](CCCCN)CN(CC(=O)N[C@@H](CCCCN)CN(CC(=O)N[C@@H](CCCCN)CN(CC(=O)N[C@@H](CCCCN)CN(CC(N)=O)S(=O)(=O)Cc1ccccc1)S(=O)(=O)Cc1ccccc1)S(=O)(=O)Cc1ccccc1)S(=O)(=O)Cc1ccccc1)S(=O)(=O)Cc1ccccc1)S(=O)(=O)Cc1ccccc1)S(=O)(=O)Cc1ccccc1)S(=O)(=O)Cc1ccccc1 | > 50 | > 50 | > 50 | > 50 | > 50 |  | 
 | NCCCC[C@H](N)CN(CC(=O)N[C@@H](Cc1ccccc1)CN(CC(=O)N[C@@H](Cc1ccccc1)CN(CC(=O)N[C@@H](Cc1ccccc1)CN(CC(=O)N[C@@H](CCCCN)CN(CC(N)=O)S(=O)(=O)CCN)S(=O)(=O)Cc1ccccc1)S(=O)(=O)CCN)S(=O)(=O)Cc1ccccc1)S(=O)(=O)CCN | > 50 | 20 (≈ 12.8 µM) | > 50 | > 50 | 25 (≈ 16 µM) | > 250 | 
 | NCCCC[C@@H](CN(CC(N)=O)S(=O)(=O)CCN)NC(=O)CN(C[C@H](Cc1ccccc1)NC(=O)CN(C[C@H](Cc1ccccc1)NC(=O)CN(C[C@@H](N)Cc1ccccc1)S(=O)(=O)Cc1ccccc1)S(=O)(=O)CCN)S(=O)(=O)Cc1ccccc1 | > 50 | 20 (≈ 15.6 µM) | > 50 | > 50 | 25 (≈ 19.5 µM) | > 250 | 
 | CC(=O)N[C@@H](Cc1ccccc1)CN(CC(=O)N[C@@H](Cc1ccccc1)CN(CC(=O)N[C@@H](Cc1ccccc1)CN(CC(=O)N[C@@H](CCCCN)CN(CC(=O)N[C@@H](Cc1ccccc1)CN(CC(=O)N[C@@H](Cc1ccccc1)CN(CC(=O)N[C@@H](Cc1ccccc1)CN(CC(=O)N[C@@H](CCCCN)CN(CC(N)=O)S(=O)(=O)CCN)S(=O)(=O)Cc1ccccc1)S(=O)(=O)CCN)S(=O)(=O)Cc1ccccc1)S(=O)(=O)CCN)S(=O)(=O)Cc1ccccc1)S(=O)(=O)CCN)S(=O)(=O)Cc1ccccc1 | 4 (≈ 1.55 µM) | 2 (≈ 0.773 µM) | 2 (≈ 0.773 µM) | 6 (≈ 2.32 µM) | 4 (≈ 1.55 µM) | 75 | 80 (≈ 30.9 µM)
 | NCCCC[C@@H](CN(CC(N)=O)S(=O)(=O)CCN)NC(=O)CN(C[C@H](Cc1ccccc1)NC(=O)CN(C[C@H](Cc1ccccc1)NC(=O)CN(C[C@H](Cc1ccccc1)NC(=O)CN(C[C@H](CCCCN)NC(=O)CN(C[C@H](Cc1ccccc1)NC(=O)CN(C[C@@H](N)Cc1ccccc1)S(=O)(=O)CCN)S(=O)(=O)Cc1ccccc1)S(=O)(=O)CCN)S(=O)(=O)Cc1ccccc1)S(=O)(=O)CCN)S(=O)(=O)Cc1ccccc1 | 3 (≈ 1.36 µM) | 3 (≈ 1.36 µM) | > 50 | 12 (≈ 5.45 µM) | 12 (≈ 5.45 µM) | > 250 | 
 | CC(=O)N[C@@H](CC(C)C)CN(CC(=O)N[C@@H](CC(C)C)CN(CC(=O)N[C@@H](CC(C)C)CN(CC(=O)N[C@@H](CC(C)C)CN(CC(=O)N[C@@H](CC(C)C)CN(CC(=O)N[C@@H](CC(C)C)CN(CC(=O)N[C@@H](CC(C)C)CN(CC(=O)N[C@@H](CC(C)C)CN(CC(N)=O)S(=O)(=O)CCN)S(=O)(=O)CCN)S(=O)(=O)CCN)S(=O)(=O)CCN)S(=O)(=O)CCN)S(=O)(=O)CCN)S(=O)(=O)CCN)S(=O)(=O)CCN | > 50 | > 50 | > 50 | > 50 | > 50 |  | 
 | CC(=O)N[C@@H](CC(C)C)CN(CC(=O)N[C@@H](CC(C)C)CN(CC(=O)N[C@@H](CC(C)C)CN(CC(=O)N[C@@H](CCCCN)CN(CC(=O)N[C@@H](CC(C)C)CN(CC(=O)N[C@@H](CC(C)C)CN(CC(=O)N[C@@H](CC(C)C)CN(CC(=O)N[C@@H](CCCCN)CN(CC(N)=O)S(=O)(=O)CCN)S(=O)(=O)CC(C)C)S(=O)(=O)CCN)S(=O)(=O)CC(C)C)S(=O)(=O)CCN)S(=O)(=O)CC(C)C)S(=O)(=O)CCN)S(=O)(=O)CC(C)C | > 50 | 12 (≈ 5.34 µM) | > 50 | 50 (≈ 22.2 µM) | 25 (≈ 11.1 µM) | > 250 | 
Unstable | CC[C@H](C)[C@H](NC(=O)[C@H](CCC(N)=O)NC(=O)[C@@H](NC(C)=O)C(C)C)C(=O)N[C@H](C(=O)N[C@@H](Cc1ccc(O)cc1)C(=O)N[C@@H](CCCCN)C(=O)O)C(C)C (Ac-VQIVYK-OH) |  |  |  |  |  |  | 
 | NCCCC[C@@H](CN(CC(N)=O)S(=O)(=O)CCN)NC(=O)CN(C[C@H](Cc1ccccc1)NC(=O)CN(C[C@H](Cc1ccccc1)NC(=O)CN(C[C@H](Cc1ccccc1)NC(=O)CN(C[C@H](CCCCN)NC(=O)CN(C[C@@H](N)Cc1ccccc1)S(=O)(=O)Cc1ccccc1)S(=O)(=O)CCN)S(=O)(=O)Cc1ccccc1)S(=O)(=O)CCN)S(=O)(=O)Cc1ccccc1 | 6 (≈ 3.15 µM) | 3 (≈ 1.58 µM) | > 50 | 25 (≈ 13.1 µM) | 12 (≈ 6.3 µM) | > 250 | 
 | NCCCC[C@H](N)CN(CC(=O)N[C@@H](Cc1ccccc1)CN(CC(=O)N[C@@H](CCCCN)CN(CC(=O)N[C@@H](Cc1ccccc1)CN(CC(=O)N[C@@H](CCCCN)CN(CC(=O)N[C@@H](Cc1ccccc1)CN(CC(=O)N[C@@H](CCCCN)CN(CC(=O)N[C@@H](Cc1ccccc1)CN(CC(N)=O)S(=O)(=O)Cc1ccccc1)S(=O)(=O)CCN)S(=O)(=O)Cc1ccccc1)S(=O)(=O)Cc1ccccc1)S(=O)(=O)Cc1ccccc1)S(=O)(=O)CCN)S(=O)(=O)Cc1ccccc1)S(=O)(=O)Cc1ccccc1 | 3 (≈ 1.15 µM) | 2 (≈ 0.769 µM) | 10 (≈ 3.84 µM) | 15 (≈ 5.76 µM) | 3 (≈ 1.15 µM) | 120 | 
 | CC(=O)N[C@@H](CCCCN)CN(CC(=O)N[C@@H](Cc1ccccc1)CN(CC(=O)N[C@@H](CCCCN)CN(CC(=O)N[C@@H](Cc1ccccc1)CN(CC(=O)N[C@@H](CCCCN)CN(CC(=O)N[C@@H](Cc1ccccc1)CN(CC(=O)N[C@@H](CCCCN)CN(CC(=O)N[C@@H](Cc1ccccc1)CN(CC(N)=O)S(=O)(=O)Cc1ccccc1)S(=O)(=O)CCN)S(=O)(=O)Cc1ccccc1)S(=O)(=O)CCN)S(=O)(=O)Cc1ccccc1)S(=O)(=O)CCN)S(=O)(=O)Cc1ccccc1)S(=O)(=O)CCN | 12 (≈ 4.71 µM) | 4 (≈ 1.57 µM) | 6 (≈ 2.35 µM) | > 50 | 6 (≈ 2.35 µM) | 150 | 
 | NCCCC[C@@H](CN(CC(N)=O)S(=O)(=O)CCN)NC(=O)CN(C[C@@H](N)Cc1ccccc1)S(=O)(=O)Cc1ccccc1 | > 50 | > 50 | > 50 | > 50 | > 50 |  | 
 | CC(=O)N[C@@H](Cc1ccccc1)CN(CC(=O)N[C@@H](Cc1ccccc1)CN(CC(=O)N[C@@H](Cc1ccccc1)CN(CC(=O)N[C@@H](Cc1ccccc1)CN(CC(=O)N[C@@H](Cc1ccccc1)CN(CC(=O)N[C@@H](Cc1ccccc1)CN(CC(=O)N[C@@H](Cc1ccccc1)CN(CC(=O)N[C@@H](Cc1ccccc1)CN(CC(N)=O)S(=O)(=O)CCN)S(=O)(=O)CCN)S(=O)(=O)CCN)S(=O)(=O)CCN)S(=O)(=O)CCN)S(=O)(=O)CCN)S(=O)(=O)CCN)S(=O)(=O)CCN | 25 (≈ 10.3 µM) | 6 (≈ 2.46 µM) | 50 (≈ 20.5 µM) | > 50 | > 50 | > 250 | 
 | CC[C@H](C)[C@H](NC(=O)CN)C(=O)NCC(=O)N[C@@H](CCCCN)C(=O)N[C@@H](Cc1ccccc1)C(=O)N[C@@H](CC(C)C)C(=O)N[C@@H](CCCCN)C(=O)N[C@@H](CCCCN)C(=O)N[C@@H](C)C(=O)N[C@@H](CCCCN)C(=O)N[C@@H](CCCCN)C(=O)N[C@@H](Cc1ccccc1)C(=O)NCC(=O)N[C@@H](CCCCN)C(=O)N[C@@H](C)C(=O)N[C@@H](Cc1ccccc1)C(=O)N[C@H](C(=O)N[C@@H](CCCCN)C(=O)N[C@H](C(=O)N[C@@H](CC(C)C)C(=O)N[C@@H](CCCCN)C(=O)N[C@@H](CCCCN)C(N)=O)[C@@H](C)CC)C(C)C [PEXIGANAN] (H-GIGKFLKKAKKFGKAFVKILKK-NH2) | 16 (≈ 6.46 µM) | 8 (≈ 3.23 µM) | 32 (≈ 12.9 µM) | 16 (≈ 6.46 µM) | 8 (≈ 3.23 µM) |  | 
 | CC(=O)N[C@@H](CCCCN)CN(CC(=O)N[C@@H](Cc1ccccc1)CN(CC(=O)N[C@@H](CCCCN)CN(CC(=O)N[C@@H](Cc1ccccc1)CN(CC(=O)N[C@@H](CCCCN)CN(CC(=O)N[C@@H](Cc1ccccc1)CN(CC(=O)N[C@@H](CCCCN)CN(CC(=O)N[C@@H](Cc1ccccc1)CN(CC(N)=O)S(=O)(=O)Cc1ccccc1)S(=O)(=O)CCN)S(=O)(=O)Cc1ccccc1)S(=O)(=O)Cc1ccccc1)S(=O)(=O)Cc1ccccc1)S(=O)(=O)CCN)S(=O)(=O)Cc1ccccc1)S(=O)(=O)Cc1ccccc1 | 5 (≈ 1.89 µM) | 2 (≈ 0.756 µM) | 10 (≈ 3.78 µM) | 20 (≈ 7.56 µM) | 3 (≈ 1.13 µM) | 80 | 
